Measurements from publication PMC4301979 (Nature chemical biology, 2015).

Experiments:
ABHD16A [1] = biological target: T1, ABHD16A (Homo sapiens, UniProt O95870); test: PS substrate; type: biochemical; details: 95% interval for the reported IC50 value, human ABHD16A PS lipase activity
T1 sequence (O95870 1-558): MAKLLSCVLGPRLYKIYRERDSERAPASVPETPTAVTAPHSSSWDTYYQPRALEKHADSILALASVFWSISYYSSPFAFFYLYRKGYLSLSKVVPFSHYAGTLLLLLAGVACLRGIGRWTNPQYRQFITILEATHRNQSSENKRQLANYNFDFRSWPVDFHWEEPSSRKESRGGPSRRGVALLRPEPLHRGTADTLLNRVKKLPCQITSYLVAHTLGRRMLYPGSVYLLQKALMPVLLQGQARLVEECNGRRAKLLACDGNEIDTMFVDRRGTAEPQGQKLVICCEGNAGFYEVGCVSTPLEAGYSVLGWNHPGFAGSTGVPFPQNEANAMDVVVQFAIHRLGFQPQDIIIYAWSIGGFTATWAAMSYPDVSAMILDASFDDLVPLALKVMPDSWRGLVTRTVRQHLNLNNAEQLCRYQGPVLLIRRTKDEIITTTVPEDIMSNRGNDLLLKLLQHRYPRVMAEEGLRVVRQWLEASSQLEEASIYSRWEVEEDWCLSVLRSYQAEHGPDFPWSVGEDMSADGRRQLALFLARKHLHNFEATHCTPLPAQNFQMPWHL

ABHD16A [2] = biological target: T1, ABHD16A; test: biochemical; type: binding
mouse ABHD16A = biological target: T2, mouse ABHD16A (Mus musculus, UniProt Q9Z1Q2); test: competitive gel-based ABPP, mouse ABHD16A-transfected HEK293T proteome; type: binding
T2 sequence (Q9Z1Q2 1-558): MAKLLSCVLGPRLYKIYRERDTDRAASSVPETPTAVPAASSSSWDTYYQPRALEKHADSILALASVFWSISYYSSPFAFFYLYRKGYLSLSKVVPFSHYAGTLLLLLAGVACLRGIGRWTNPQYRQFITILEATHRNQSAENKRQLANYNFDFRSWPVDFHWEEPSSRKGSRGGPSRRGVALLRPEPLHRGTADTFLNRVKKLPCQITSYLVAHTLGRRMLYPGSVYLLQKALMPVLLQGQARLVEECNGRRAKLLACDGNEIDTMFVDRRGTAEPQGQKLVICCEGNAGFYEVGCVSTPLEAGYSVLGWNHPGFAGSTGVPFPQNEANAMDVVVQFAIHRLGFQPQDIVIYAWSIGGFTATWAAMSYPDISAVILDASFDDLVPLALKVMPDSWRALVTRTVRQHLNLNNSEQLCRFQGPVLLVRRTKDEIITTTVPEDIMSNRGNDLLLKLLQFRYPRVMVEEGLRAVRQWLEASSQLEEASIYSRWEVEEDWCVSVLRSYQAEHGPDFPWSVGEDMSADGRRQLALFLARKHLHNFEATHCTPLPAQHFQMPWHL

ABHD16A [3] = biological target: T1, ABHD16A; test: competitive gel-based ABPP, K562 cells treated in situ; type: cell-based; details: in situ IC50 for ABHD16A, 4 h treatment, 37 °C
ABHD16A [4] = biological target: T1, ABHD16A; test: ABPP-SILAC of serine hydrolase activities in COLO205 cells treated in situ; type: cell-based; details: 1 μM, 4 h, 37 °C
[5] = system: additional off-targets (serine hydrolase activities); test: as above; type: cell-based, human; details: 1 μM, 4 h, 37 °C
COLO205 cells = test: LC-MS-based lipid profiling of treated cells; type: cell-based, human; details: COLO205, 1 μM, 4 h
Summary of the method: (§1)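 Cells grown in RPMI 1640 with 10% FCS and penicillin-streptomycin. 3 x 10^6 cells washed, then exposed to test compound (1 μM) or DMSO for 4 h at 37 °C, 5% CO2, in serum-free, phenol red-free RPMI. Media and cells extracted with 2:1 CHCl3:MeOH plus internal standards. Lipids quantified by LC-MS MRM (ESI) as peak area versus unnatural internal standard, normalized to cell number.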

[6] = system: PS lipase activity of human LCLs; test: PS lipase activity of membrane proteomes of lymphoblast cell lines; type: biochemical; details: 1 µM, 30 min, 37 °C; all LCL samples
Summary of the method: (§2)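 Membrane proteome (20 μg) incubated with 100 μM lipid substrate in PBS (100 μL), shaking, […] for 30 min. Quenched with 2:1 CHCl3:MeOH and internal standard, then extracted twice. Product quantified by LC-QTOF-MS, ESI negative mode, as peak area relative to internal standard. Non-enzymatic rate from heat-denatured proteome (95 °C, 15 min) subtracted.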

[7] = system: human lymphoblast cell lines (LCLs); test: targeted LC-MS analysis of lyso-PS in LCLs; type: cell-based; details: 1 μM, 4 h
Summary of the method: as §1

ABHD16A [8] = biological target: T1, ABHD16A; test: gel-based ABPP of LCLs treated in situ; type: cell-based; details: 1 µM, 4 h in situ
[9] = system: PS lipase activity of mouse peritoneal macrophages; test: PS lipase activity of membrane proteomes of peritoneal macrophages; type: biochemical; details: vehicle- and LPS-stimulated macrophages; 1 µM, 30 min, 37 °C
Summary of the method: as §2

[10] = system: thioglycollate-elicited mouse peritoneal macrophages; test: cellular and secreted lyso-PS of thioglycollate-elicited peritoneal macrophages; type: cell-based; details: 4 h
Summary of the method: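 Thioglycollate-elicited peritoneal macrophages from wild-type, ABHD12−/− or ABHD16A−/− mice. 2 x 10^6 cells plated and adhered 2 h at 37 °C. Washed, then test compound (1 μM) or DMSO given for 4 h in serum-free, phenol red-free RPMI. LPS 5 μg/mL in PBS for 7 h. Media (4 mL) and cells extracted with CHCl3:MeOH. Lipids quantified by LC-MS MRM against internal standards, normalized to cell number.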

[11] = system: thioglycollate-elicited mouse peritoneal macrophages; test: secreted cytokines of thioglycollate-elicited peritoneal macrophages; type: cell-based; details: 4 h
Summary of the method: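 Peritoneal macrophages elicited by thioglycollate from wild-type, ABHD12−/− or ABHD16A−/− mice. 2 x 10^6 cells allowed to adhere 2 h, then washed. Test compound (1 μM) or DMSO applied for 4 h in serum-free, phenol red-free RPMI, then LPS (5 μg/mL, 7 h, in PBS). Cytokines measured in 0.5 mL harvested medium by mouse single-analyte ELISA.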

ABHD12 = details: read-out: IC50, competitive ABPP; brain serine hydrolases; cited from earlier work
ABHD16A/BAT5 = details: read-out: IC50, competitive ABPP; uncharacterized 60 kDa membrane enzyme tentatively identified as ABHD16A/BAT5; cited from earlier work
[12] = biological target: T3, ABHD16A (WT and S355A mutant) (Homo sapiens, UniProt O95870); test: activity-dependent labeling of ABHD16A in transfected HEK293T cell lysates; type: binding; details: 0.2 µM, 30 min, 37 °C
T3 sequence (O95870 1-558): T1 sequence (O95870 1-558)

[13] = ABHD12−/− macrophages, pre-treatment 1 μM
[14] = ABHD16A−/− macrophages, basal or LPS stimulation, 1 µM
[15] = wild-type macrophages, pre-treatment 1 μM, LPS 5 μg/mL, 7 h

CCCCCCCCCCCCCC1OC(=O)/C1=C\CCCCC(N)=O (centres unmarked) [KC01]
IC50 (ABHD16A [1]): 0.069 to 0.105 µM | IC50 (ABHD16A [2]): 0.2 to 0.5 µM | IC50 (mouse ABHD16A): 0.2 to 0.5 µM | IC50 (ABHD16A [3]): ~0.3 µM | light:heavy ratio for ABHD16A (ABPP-SILAC) (ABHD16A [4]): 0.02 | partial inhibition of a handful of additional off-targets (ABPP-SILAC) [5]: 50–80% | cellular lyso-PSs versus DMSO-treated control cells (COLO205 cells): significant reductions | other lipids (PSs, PCs, PEs, lyso-PCs, lyso-PEs, MAGs) (COLO205 cells): No changes | secreted lyso-PSs (18:1 and 18:0) (COLO205 cells; serum-free media): decreased | PS lipase activity of LCL membrane proteomes [6]: inhibited | secreted lyso-PSs of the ABHD12-null LCL ([7]; PHARC subject-derived LCL): significantly lowered | cellular lyso-PSs of LCLs ([7]; all LCLs): decreased cellular lyso-PSs | inhibition of ABHD16A in LCLs by gel-based ABPP (ABHD16A [8]): confirmed inhibition | PS lipase activity of macrophage membrane proteomes [9]: blocked | LPS-induced increases in lyso-PSs [10, 13]: blocked | cellular or secreted lyso-PS and other measured lipids [10, 14]: no changes | basal and LPS-induced increases in cellular and secreted lyso-PSs [10, 15]: reduced | LPS-induced increases in cytokine secretion [11, 13]: blocked | secreted proinflammatory cytokines (IL-6 and TNF-α) [11, 14]: no changes | LPS-induced cytokine release [11, 15]: significantly blunted

CCCCCCCCCCC[C@@H](C[C@@H]1OC(=O)[C@H]1CCCCCC)OC(=O)[C@H](CC(C)C)NC=O [THL, tetrahydrolipstatin]
IC50 (ABHD12): ~0.1 µM | IC50 (ABHD16A/BAT5): ~0.1 µM

CCCCCCCCCCCCCC1OC(=O)/C1=C\CCCC(=O)NCCCCCNC(=O)c1ccc(-c2c3ccc(=[N+](C)C)cc-3oc3cc(N(C)C)ccc23)c(C(=O)[O-])c1 (centres unmarked) [WHP01]
labeling of ABHD16A by fluorescent probe [12]: labeled WT-ABHD16A but not the catalytic serine S355A mutant
